According to PMC12004261 (RSC Medicinal Chemistry, 2025):
Entries after “also recorded” stand apart in the source; their conditions may differ.

How the values were obtained:
[1] = biological target: AD brain tissue homogenates; experiment: Saturation binding assay of [^3H]M503-1619 in AD brain tissue homogenates; set-up: species or system human; conditions: AD tissue (n = 4), mean ± SD
Procedure, shortened: (§1)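 Frozen brain homogenate in pH 7.0 PBS, diluted to a final 100 μg tissue per mL. Contained ~1 nM tritiated test compound plus 0.2–1000 nM unlabelled compound and 0.25% DMSO (final). Incubated 60 min at room temperature, GF/B filtration, three PBS washes, scintillation counting after standing overnight. Nondisplaceable binding set with ~1 μM unlabelled compound; bound corrected for diluted specific activity. KD from Scatchard slope, Bmax from x-intercept; at least triplicate.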

[2] = Radiometabolite study of venous blood plasma; assay type: in vivo, rhesus monkey; conditions: 7.5 min post-injection
Procedure, shortened: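 Plasma from a 26-year-old male rhesus macaque was sampled during a PET scan after IV injection of 105 MBq of the 11C-labelled test compound. The animal was anaesthetised with ketamine/dexmedetomidine and maintained on isoflurane. Venous blood was spun 5 min at 3000g and the plasma deproteinised with acetonitrile 1:1. Reverse-phase C18 HPLC used 65% 0.1 M ammonium formate/35% acetonitrile at 1.2 mL min−1. An in-line radio-detector measured parent fraction by standard retention time.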

[3] = Total-body PET imaging study; assay type: in vivo, rhesus macaque; conditions: rhesus monkey
[4] = biological target: PD brain tissue homogenates (Homo sapiens, UniProt P37840); experiment: Saturation binding assay of [^3H]M503-1619 in PD brain tissue homogenates
Procedure, shortened: as §1

[5] = biological target: PSP brain tissue homogenates (Homo sapiens, UniProt P10636); experiment: Saturation binding assay of [^3H]M503-1619 in PSP brain tissue homogenates
Sequence of PSP brain tissue homogenates (P10636 561-698 limits assumed): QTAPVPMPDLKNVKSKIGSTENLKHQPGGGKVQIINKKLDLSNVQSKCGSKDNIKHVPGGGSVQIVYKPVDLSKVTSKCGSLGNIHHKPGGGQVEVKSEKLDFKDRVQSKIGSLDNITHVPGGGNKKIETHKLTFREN
Procedure, shortened: as §1

[6] = biological target: α-Syn (Lewy bodies in PD, GCIs in MSA) (Homo sapiens, UniProt P37840); experiment: Nuclear emulsion; assay type: binding; conditions: 5 nM and 15 nM, listed as [^3H]M503-1619
Procedure, shortened: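 Fresh-frozen PD and MSA cryosections (16 μm) were quenched for lipofuscin with TrueBlack in 70% EtOH and immunostained for pS129 α-Syn. Sections were incubated with 5 or 15 nM tritiated test compound in 30 mM Tris–HCl pH 7.4 for 2 h at 37 °C, then given graded Tris/ethanol washes. Emulsion-dipped slides were exposed 4 days in the dark and developed. Silver grains were imaged by brightfield alongside fluorescence.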

synthetic α-Syn fibrils = synthetic α-Syn fibrils (Homo sapiens, UniProt P37840); experiment: Saturation binding assay of [^3H]M503-1619 in α-Syn fibrils
[7] = biological target: CBD brain tissue homogenates (Homo sapiens, UniProt P10636); experiment: Saturation binding assay of [^3H]M503-1619 in CBD brain tissue homogenates
Sequence of CBD brain tissue homogenates (P10636 561-708 limits assumed): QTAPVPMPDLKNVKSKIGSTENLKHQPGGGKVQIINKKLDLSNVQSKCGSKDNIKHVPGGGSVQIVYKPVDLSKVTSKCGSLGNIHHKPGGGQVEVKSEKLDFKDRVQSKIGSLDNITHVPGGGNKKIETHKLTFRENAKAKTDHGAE
Procedure, shortened: as §1

Brain PET imaging study = assay type: in vivo, cynomolgus macaque; conditions: cynomolgus monkey
Procedure, shortened: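 Male cynomolgus macaque (8.5 kg), ketamine 10–20 mg kg−1 induction, kept on 40% N2O/60% O2 with 1.0–1.5% isoflurane. After a positioning scan and a 45 min transmission scan for attenuation, ~350 MBq of the 11C-labelled test compound was given by limb-vein catheter. Two-hour dynamic scan, filtered back projection with corrections, co-registration to a monkey MRI template, whole-brain VOI. SUV normalised to body weight and injected dose.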

COc1ccc(NC(=O)c2cnc(N3CCN(c4ccccn4)CC3)nc2N)cc1 [M503-1619, 4-Amino-N-(4-methoxyphenyl)-2-(4-(pyridin-2-yl)piperazin-1-yl)pyrimidine-5-carboxamide]
Kd [1]: 37 ± 2 nM | Parent (%) [2]: 57% | Time of peak uptake of the whole brain [3]: 2 to 3 min | Whole brain peak to 60 min ratio [3]: 3.2 | Peak uptake of the whole brain, standardized uptake value (SUV) ([3]; whole brain): 2.5 | Kd [4]: 2.5 ± 0.3 nM | Bmax ([4]; PD tissue (n = 4)): 59 ± 10 nM | Selectivity vs. tau ([4]; α-Syn vs. tau): 10–20 fold | Kd [5]: 55 ± 3 nM | Bmax ([5]; PSP tissue (n = 4)): 399 ± 24 nM | High-resolution autoradiography: binding to GCIs ([6]; MSA brain tissue sections): not to GCIs present in MSA; also recorded: not on GCIs in MSA brain | High-resolution autoradiography: binding to Lewy bodies ([6]; PD brain tissue sections): target engagement of [^3H]M503-1619 to Lewy bodies in PD brain; also recorded: accumulation of silver grains on Lewy bodies in PD | Kd (synthetic α-Syn fibrils): 4.4 ± 1 nM | Bmax (synthetic α-Syn fibrils; α-Syn fibrils (n = 4)): 1156 ± 112 nM | Kd [7]: 94 ± 13 nM | Bmax ([7]; CBD tissue (n = 3)): 540 ± 130 nM | Time of peak uptake of the whole brain (Brain PET imaging study): 2 to 3 min | Whole brain peak to 60 min ratio (Brain PET imaging study): 3.2 | Peak uptake of the whole brain, standardized uptake value (SUV) (Brain PET imaging study; whole brain): 2.3
